We go through seven compounds from paper PMC4148169 (Journal of Medicinal Chemistry, 2014).

Where a name gives a salt, the structure may show the parent alone. Read-outs that look alike come from different tables or passages of the source.

One data set deals with human 3A4. The settings on record: cited from earlier work.
For a further data set, the target named is CYP3A4 (Homo sapiens, UniProt P08684). As to the kind of experiment: CYP inhibition in human liver microsomes, 3A4. It is filed as in vitro ADME.
For a further data set, the target named is CYP2D6 (Homo sapiens, UniProt P10635). As to the kind of experiment: CYP inhibition in human liver microsomes, 2D6. Type of data set: in vitro ADME.
For another data set, the system named is T. cruzi Y luc strain. It is filed as in vivo, Trypanosoma cruzi. As to conditions: posaconazole 20 mg/kg, ip, bid, 4 days; two independent experiments (A, B).
The next data set has as its target T1, CYP1A2 (Homo sapiens, UniProt P05177).
T1 sequence (P05177 1-516): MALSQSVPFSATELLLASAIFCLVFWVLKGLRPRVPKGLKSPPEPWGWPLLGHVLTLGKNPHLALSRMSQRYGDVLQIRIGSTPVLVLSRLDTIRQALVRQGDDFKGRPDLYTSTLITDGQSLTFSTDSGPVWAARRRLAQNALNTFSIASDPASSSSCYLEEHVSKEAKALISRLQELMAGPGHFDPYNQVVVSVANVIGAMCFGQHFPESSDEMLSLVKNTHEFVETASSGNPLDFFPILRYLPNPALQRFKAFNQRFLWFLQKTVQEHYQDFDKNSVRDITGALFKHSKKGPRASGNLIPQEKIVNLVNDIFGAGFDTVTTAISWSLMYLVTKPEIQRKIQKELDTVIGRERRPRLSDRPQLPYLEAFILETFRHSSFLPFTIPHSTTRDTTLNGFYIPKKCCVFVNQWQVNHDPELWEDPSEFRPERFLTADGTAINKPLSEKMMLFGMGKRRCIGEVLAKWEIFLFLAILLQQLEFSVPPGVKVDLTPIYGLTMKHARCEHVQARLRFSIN
Put plainly: CYP inhibition in human liver microsomes, 1A2. Type of data set: in vitro ADME. A general note: Liver microsomes are vesicles of endoplasmic reticulum, rich in cytochrome P450 enzymes.

A further data set addresses CYP2C9 (Homo sapiens, UniProt P11712). Put plainly: CYP inhibition in human liver microsomes, 2C9. Type of data set: in vitro ADME.
For data set [1] the following is noted: cited from earlier work.
The next data set in a line: Single dose PK. Type of data set: in vivo. The settings on record: female, Swiss Webster, mouse, plasma, po, 50 mg/kg. In outline: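 Eight-week-old female Swiss Webster mice were given one oral gavage dose of 50 mg/kg, formulated at 10 mg/mL in 20% solutol/80% water. Nine mice were dosed, with n = 3 plasma samples at about 0.25, 0.5, 1, 2, 4, 6, 8, 12 and 24 h. Plasma protein was precipitated with 5 volumes of acetonitrile and filtered through 0.2 μm, then quantified by LC-MS/MS.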

The subject of another data set is 2C9. As to conditions: read-out: IC50 toward 2C9; cited from earlier work.
The nature of data set [2]: Solubility in oral dosing vehicles. It is filed as physicochemical. The settings on record: oral dosing vehicle.
[3] abbreviates: read-out: IC50 against human 3A4, ref 35.
[4] abbreviates: read-out: IC50 against human 3A4, ref 67.

CYP2C9, sequence (P11712 whole entry): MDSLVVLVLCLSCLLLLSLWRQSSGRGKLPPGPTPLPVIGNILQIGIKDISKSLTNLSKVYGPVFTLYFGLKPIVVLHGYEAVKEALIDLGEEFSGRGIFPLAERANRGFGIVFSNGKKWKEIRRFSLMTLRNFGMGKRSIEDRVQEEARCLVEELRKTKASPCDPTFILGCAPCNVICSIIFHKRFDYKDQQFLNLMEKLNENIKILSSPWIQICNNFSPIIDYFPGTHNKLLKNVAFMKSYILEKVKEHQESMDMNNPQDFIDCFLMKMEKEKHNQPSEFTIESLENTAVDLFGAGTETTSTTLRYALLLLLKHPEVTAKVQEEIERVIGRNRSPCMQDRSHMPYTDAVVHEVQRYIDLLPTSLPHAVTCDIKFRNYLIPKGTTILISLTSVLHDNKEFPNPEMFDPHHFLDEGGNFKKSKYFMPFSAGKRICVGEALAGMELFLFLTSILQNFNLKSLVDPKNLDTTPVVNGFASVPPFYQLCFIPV
CYP3A4, sequence (P08684 whole entry): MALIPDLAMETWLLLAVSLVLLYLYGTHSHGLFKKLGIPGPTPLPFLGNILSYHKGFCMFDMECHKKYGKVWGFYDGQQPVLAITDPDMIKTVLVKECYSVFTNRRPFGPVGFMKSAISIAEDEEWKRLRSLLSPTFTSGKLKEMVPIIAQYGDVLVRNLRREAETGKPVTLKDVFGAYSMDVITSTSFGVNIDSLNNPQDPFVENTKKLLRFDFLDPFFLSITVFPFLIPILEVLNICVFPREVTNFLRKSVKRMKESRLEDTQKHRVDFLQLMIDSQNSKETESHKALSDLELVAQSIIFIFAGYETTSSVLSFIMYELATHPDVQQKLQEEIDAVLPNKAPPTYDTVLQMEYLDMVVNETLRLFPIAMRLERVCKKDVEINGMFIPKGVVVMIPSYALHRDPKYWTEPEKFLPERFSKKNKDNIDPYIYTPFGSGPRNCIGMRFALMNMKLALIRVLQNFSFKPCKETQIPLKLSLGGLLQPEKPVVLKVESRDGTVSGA
CYP2D6, sequence (P10635 whole entry): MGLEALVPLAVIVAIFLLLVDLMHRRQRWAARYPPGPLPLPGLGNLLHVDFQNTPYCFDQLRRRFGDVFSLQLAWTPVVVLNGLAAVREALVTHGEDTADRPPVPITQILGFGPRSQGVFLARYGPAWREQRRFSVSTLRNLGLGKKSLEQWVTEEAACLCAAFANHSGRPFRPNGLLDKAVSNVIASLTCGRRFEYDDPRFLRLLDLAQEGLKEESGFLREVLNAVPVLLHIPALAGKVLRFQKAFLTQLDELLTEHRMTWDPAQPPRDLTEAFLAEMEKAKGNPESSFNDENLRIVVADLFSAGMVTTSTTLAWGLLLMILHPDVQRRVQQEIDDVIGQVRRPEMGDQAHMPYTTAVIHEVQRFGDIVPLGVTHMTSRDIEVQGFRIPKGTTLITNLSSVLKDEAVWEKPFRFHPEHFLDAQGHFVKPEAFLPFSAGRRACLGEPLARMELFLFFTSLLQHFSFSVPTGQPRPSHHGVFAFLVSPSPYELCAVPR

The term IC50 denotes the concentration needed to halve the response being measured. For the compound `CC(=O)N1CCN(c2ccc(OCC3COC(Cn4ccnc4)(c4ccc(Cl)cc4Cl)O3)cc2)CC1` (stereo not shown) [ketoconazole], the concentration for half-maximal inhibition (IC50) with human 3A4 (setting [3]) is 40 nM; in the data set on human 3A4 (setting [4]), 8 nM.
What is called inhibition is the drop in the measured response relative to a control, in per cent. As for `CC[C@@H]([C@H](C)O)n1ncn(-c2ccc(N3CCN(c4ccc(OC[C@@H]5CO[C@@](Cn6cncn6)(c6ccc(F)cc6F)C5)cc4)CC3)cc2)c1=O` [Posaconazole], the inhibition at 1 µM on CYP3A4 is 68%; against CYP2D6, -9%; on CYP1A2, -11%; against CYP2C9 it was -3%. Also, in the data set on T. cruzi Y luc strain, the “inhibition of parasitemia, positive control” value is on record as 94–99%. The concentration for half-maximal inhibition (IC50) in the data set with human 3A4 (setting [3]) is 350 nM; in the data set with human 3A4 (setting [4]), 120 nM. For the same compound, in [1], the half-life in humans result is on record as “measured in days”.
What is called half-life is the time in which the quantity being followed falls by half. A lower half-life goes with rapid decline. In turn, `O=C(N[C@H](Cc1c[nH]c2ccccc12)C(=O)Nc1ccncc1)c1ccc(-c2ccc(F)c(F)c2)cc1F` [compound 2, (R)-N-(3-(1H-Indol-3-yl)-1-oxo-1-(pyridin-4-ylamino)propan-2-yl)-3,3′,4′-trifluoro-[1,1′-biphenyl]-4-carboxamide] returned a half-life in the data set “Single dose PK” of under 3.3 h.
For `O=C([C@@H](c1ccc(Cl)cc1)c1cccnc1)N1CCN(c2ccc(C(F)(F)F)cc2)CC1` [EPL-BS1246], the 50% inhibitory concentration (IC50) in the data set with 2C9 was 8000 to 9000 nM; with human 3A4 (read-out: IC50 toward 3A4), at least 20000 nM.
For `CCO.C[C@@H](c1nc(-c2ccc(C#N)cc2)cs1)[C@@](Cn1cncn1)(OCOP(=O)(O)O)c1ccc(F)cc1F.NCCCC[C@H](N)C(=O)O` [E1224], the half-life in humans entry in data set [1] is reported as “measured in days”.
In the data set “Single dose PK”, `O=C(N[C@H](Cc1c[nH]c2ccccc12)C(=O)Nc1ccncc1)c1ccc(-c2ccc(F)c(C(F)(F)F)c2)cc1F` [compound 6, (R)-N-(3-(1H-Indol-3-yl)-1-oxo-1-(pyridin-4-ylamino)propan-2-yl)-3,4′-difluoro-3′-(trifluoromethyl)-[1,1′-biphenyl]-4-carboxamide] yielded a half-life of under 3.3 h.
`O=C(N[C@H](Cc1c[nH]c2ccccc12)C(=O)Nc1ccncc1)c1ccc(-c2ccc(F)c(Cl)c2)cc1F` [compound 7, (R)-N-(3-(1H-Indol-3-yl)-1-oxo-1-(pyridin-4-ylamino)propan-2-yl)-3′-chloro-3,4′-difluoro-[1,1′-biphenyl]-4-carboxamide hydrochloride]: the “solubility in 20% HPβCD” value in [2] was “fully soluble”.
